Some results are limits rather than exact numbers.

Assay [1] concerns the target T1, Caspase-3 (Homo sapiens, UniProt P42574).
T1 sequence (P42574 whole entry): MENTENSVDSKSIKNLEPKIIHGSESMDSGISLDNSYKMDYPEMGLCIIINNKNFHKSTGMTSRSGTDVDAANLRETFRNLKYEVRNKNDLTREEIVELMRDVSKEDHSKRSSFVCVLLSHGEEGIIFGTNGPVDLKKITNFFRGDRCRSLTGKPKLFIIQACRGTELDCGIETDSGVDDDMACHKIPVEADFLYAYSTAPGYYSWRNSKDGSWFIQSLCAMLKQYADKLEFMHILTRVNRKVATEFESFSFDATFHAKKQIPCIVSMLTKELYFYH
The experiment in a line: Inhibition of staurosporine induced activation of caspase 3 activation in human Hela cells assessed as hydrolysis of Z-DEVD-R110 substrate by microplate fluorescence assay. In kind it is cell-based. The method, boiled down: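 HeLa cells were seeded at 1-2×10^4 per well and left to adhere overnight at 37°C in 5% CO2. […] A homogeneous caspase-3/7 kit with cell-permeable Z-DEVD-R110 was then used, reading fluorescence at ex 485/em 535 nm. EC50 was taken from dose-response curves, as mean ± SD of ≥3 independent experiments.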

Assay [2] concerns the target T1, Caspase-3. As to the kind of experiment: Inhibition of human caspase 3 by fluorometric assay. The method, boiled down:
(§1)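 Recombinant caspases were tested in a standard fluorometric enzyme assay. IC50 is reported as mean ± SD of at least three independent assays.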

Assay [3] concerns the target T2, Caspase-1 (Homo sapiens, UniProt P29466).
T2 sequence (P29466 whole entry): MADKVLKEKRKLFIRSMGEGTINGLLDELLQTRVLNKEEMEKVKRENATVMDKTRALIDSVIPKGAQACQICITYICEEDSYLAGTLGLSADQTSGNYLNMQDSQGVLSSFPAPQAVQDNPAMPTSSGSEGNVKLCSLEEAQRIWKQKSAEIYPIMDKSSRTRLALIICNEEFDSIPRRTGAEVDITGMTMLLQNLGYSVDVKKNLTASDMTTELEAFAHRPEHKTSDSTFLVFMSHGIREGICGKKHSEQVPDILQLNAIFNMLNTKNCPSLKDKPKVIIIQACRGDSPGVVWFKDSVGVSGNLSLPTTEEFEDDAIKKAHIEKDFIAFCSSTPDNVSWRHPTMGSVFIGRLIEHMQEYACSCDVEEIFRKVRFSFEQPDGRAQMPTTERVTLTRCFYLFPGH
The experiment in a line: Inhibition of caspase 1 by fluorometric assay. The method, boiled down:
as §1

In assay [4] the target is T3, Caspase-6 (Homo sapiens, UniProt P55212).
T3 sequence (P55212 whole entry): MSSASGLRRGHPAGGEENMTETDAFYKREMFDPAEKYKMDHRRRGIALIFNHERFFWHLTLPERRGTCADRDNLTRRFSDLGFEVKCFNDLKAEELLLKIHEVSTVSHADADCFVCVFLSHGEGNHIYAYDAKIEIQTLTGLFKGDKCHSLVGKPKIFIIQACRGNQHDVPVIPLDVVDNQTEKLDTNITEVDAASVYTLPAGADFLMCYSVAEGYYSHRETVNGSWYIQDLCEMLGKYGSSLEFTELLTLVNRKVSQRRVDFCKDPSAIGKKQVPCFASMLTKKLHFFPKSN
As to the kind of experiment: Inhibition of caspase 6 by fluorometric assay. The method, boiled down:
as §1

Assay [5] has as its target T4, Caspase-7 (Homo sapiens, UniProt P55210).
T4 sequence (P55210 whole entry): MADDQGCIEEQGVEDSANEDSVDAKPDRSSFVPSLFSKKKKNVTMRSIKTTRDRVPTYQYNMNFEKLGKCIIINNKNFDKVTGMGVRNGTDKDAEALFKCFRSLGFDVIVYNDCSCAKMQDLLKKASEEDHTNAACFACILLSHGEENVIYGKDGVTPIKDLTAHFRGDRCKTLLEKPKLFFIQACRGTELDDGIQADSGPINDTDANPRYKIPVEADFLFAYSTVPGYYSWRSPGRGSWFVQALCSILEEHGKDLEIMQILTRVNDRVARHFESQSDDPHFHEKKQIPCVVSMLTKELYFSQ
As to the kind of experiment: Inhibition of caspase 7 by fluorometric assay.

The target of assay [6] is Caspase-8 (Homo sapiens, UniProt Q14790). The experiment in a line: Inhibition of caspase 8 by fluorometric assay. The method, boiled down:
as §1

Chain of Caspase-8 (Q14790 217-374 limits assumed): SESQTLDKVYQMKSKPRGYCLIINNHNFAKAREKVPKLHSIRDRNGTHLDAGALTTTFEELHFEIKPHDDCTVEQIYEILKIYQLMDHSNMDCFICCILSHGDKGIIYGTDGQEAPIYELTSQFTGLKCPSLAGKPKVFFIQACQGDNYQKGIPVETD
Chain of Caspase-8 (Q14790 385-479 limits assumed): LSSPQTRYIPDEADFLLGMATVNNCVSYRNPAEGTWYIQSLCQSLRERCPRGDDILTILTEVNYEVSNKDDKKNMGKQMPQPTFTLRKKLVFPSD

Turning to `O=C1C(=O)N(Cc2ccc(OCCF)cc2)c2ccc(S(=O)(=O)N3CC[C@H]3COc3ccc(F)cc3F)cc21`, the EC50 (usually the midpoint of the concentration-response curve) in assay [1] was 1.39 µM. In addition, the IC50 (commonly the concentration that gives 50% inhibition) in assay [2] is 0.012 µM; in assay [3], more than 50 µM; in assay [4] it was 3.48 µM; in assay [5] it was 0.0154 µM; in assay [6], more than 50 µM.

With `O=C1C(=O)N(Cc2ccc(OCCF)cc2)c2ccc(S(=O)(=O)N3CCC[C@H]3COc3ccc(F)cc3F)cc21`, the EC50 in assay [1] is 2.5 µM. Moreover, the IC50 in assay [2] was 0.0152 µM; in assay [3], more than 50 µM; in assay [4] it was 9.12 µM; in assay [5] it was 0.0123 µM; in assay [6], more than 50 µM.

As to `O=C1C(=O)N(Cc2cn(CCF)nn2)c2ccc(S(=O)(=O)N3CC[C@H]3COc3ccc(F)cc3F)cc21`, the EC50 in assay [1] is 1.06 µM. The IC50 is 0.0134 µM in assay [2]; more than 20 µM in assay [3]; 4.7 µM in assay [4]; 0.0153 µM in assay [5]; more than 50 µM in assay [6].

With `O=C1C(=O)N(Cc2cn(CCF)nn2)c2ccc(S(=O)(=O)N3CCC[C@H]3COc3ccc(F)cc3F)cc21`, in assay [1], the EC50 was determined as 0.68 µM. Moreover, the IC50 is 0.0108 µM in assay [2]; more than 20 µM in assay [3]; 4.43 µM in assay [4]; 0.0116 µM in assay [5]; more than 50 µM in assay [6].

(Values after ChEMBL document CHEMBL1759857, “Synthesis and evaluation of isatin analogs as caspase-3 inhibitors: introduction of a hydrophilic group increases potency in a whole cell assay” (Bioorg Med Chem Lett, 2011).)
